In ChEMBL document CHEMBL4316598, “Synthesis, antiproliferative and apoptosis induction potential activities of novel bis(indolyl)hydrazide-hydrazone derivatives” (Bioorg Med Chem, 2019):
Calls of active or inactive are those of the source. No cut-off for these calls is given here.

Tests used:
[1] = biological target: T1, Tyrosine-protein phosphatase non-receptor type 1 (Homo sapiens) (UniProt P18031); test: Inhibition of recombinant human PTP1B using 6,8-difluoro-4-methylumbelliferyl phosphate fluorogenic substrate measured over 30 mins by fluorescence assay
T1 sequence (whole entry): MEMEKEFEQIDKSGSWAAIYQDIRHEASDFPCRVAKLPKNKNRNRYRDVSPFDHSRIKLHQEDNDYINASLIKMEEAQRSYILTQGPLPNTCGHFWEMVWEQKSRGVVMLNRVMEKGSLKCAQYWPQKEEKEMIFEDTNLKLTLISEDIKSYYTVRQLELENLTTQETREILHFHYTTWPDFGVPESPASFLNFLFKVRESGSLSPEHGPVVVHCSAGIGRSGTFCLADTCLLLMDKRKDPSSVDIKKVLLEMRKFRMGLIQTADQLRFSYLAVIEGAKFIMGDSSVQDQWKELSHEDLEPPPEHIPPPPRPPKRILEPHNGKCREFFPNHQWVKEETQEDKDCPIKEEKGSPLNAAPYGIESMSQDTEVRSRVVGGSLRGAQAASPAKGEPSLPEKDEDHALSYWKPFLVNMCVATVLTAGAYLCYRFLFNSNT
Procedure, shortened: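 Recombinant human PTP1B, 1.56 ng/well, in buffer of 25 mM HEPES, 50 mM NaCl, 2.5 mM EDTA, DTT and 0.01 mg/mL human albumin. Preincubated with compound for 30 min in the dark, then DiFMUP added (25 μL of 10 μM solution). Fluorescence read after 10 min (ex 360/em 465 nm). Triplicates; % inhibition relative to PTP inhibitor IV (0.16 mM) and buffer controls.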

[2] = biological target: c-Jun N-terminal kinase, JNK (Homo sapiens) (UniProt P45983+P53779+P45984); test: Activation of JNK phosphorylation in human MCF7 cells assessed as increase in ratio of phosphorylated JNK to total JNK level at 5 uM by ELISA; format: cell-based
Procedure, shortened: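 Cell-based ELISA: HeLa or MCF-7 cells (20×10^3/well) grown overnight at 37 °C, 5% CO2, treated with 5 μM, then fixed and blocked. Probed with rabbit anti-total and anti-phospho P38, JNK or ERK1/2 (1:100), then HRP anti-rabbit IgG. Result is the phospho/total ratio; inhibitor arms use […], […] or SP600125. n=3.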

[3] = system: HeLa; test: Induction of ROS generation in human HeLa cells at 5 uM after 4 hrs by DCFH-DA staining-based fluorescence spectrophotometric analysis relative to control; format: functional
Procedure, shortened: (§1)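 DCFH-DA ROS: HeLa or MCF-7 cells at 2×10^6/well cultured 12 h, treated 4 or 8 h; t-BHP (10 μM) is the positive control. DCFH-DA 10 μM added for 10 min at 37 °C, cells washed twice with PBS. Fluorescence read at ex 485/em 520 nm. For the NAC arm, NAC (5 mM) is added to the medium before treatment.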

[4] = system: HeLa; test: Induction of caspase-dependent apoptosis in human HeLa cells assessed as activation of caspase-6 at 1 to 3 uM after 24 hrs by Western blot analysis; format: functional, cell-based
Procedure, shortened: (§2)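 Cells were treated at 1, 3 and 5 µM for 24 h at 37 °C. Lysis was in ice-cold Triton X-100 buffer with protease and phosphatase inhibitors; nuclear proteins were extracted separately. Protein was quantified by BCA. Lysates were separated by electrophoresis, transferred to nitrocellulose and blocked in non-fat milk for 1 h. Primary antibody was applied overnight at 4 °C and secondary for 1 h at 28 °C. Detection was by enhanced chemiluminescence.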

[5] = system: HeLa; test: Induction of ROS generation in human HeLa cells at 5 uM after 8 hrs by DCFH-DA staining-based fluorescence spectrophotometric analysis relative to control; format: functional; procedure, shortened: as §1
[6] = system: MCF7; test: Induction of apoptosis in human MCF7 cells assessed as early apoptotic cells at 1 uM after 12 hrs by annexin-V FITC/propidium iodide staining based flow cytometric analysis relative to control; format: functional
Procedure, shortened: (§3)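 Cells were grown in DMEM with 10% heat-inactivated FBS at 37 °C and 5% CO₂, then plated at 500,000 cells/well in 24-well plates. They were treated from a DMSO stock (DMSO ≤0.1%) for 8, 12 or 16 h. After a PBS wash, cells were resuspended in binding buffer (10 mM HEPES pH 7.4, 2.5 mM CaCl₂, 140 mM NaCl, 0.1% BSA), stained 40 min with FITC-annexin V, then with PI, and run on the flow cytometer immediately. Values are the mean of three independent experiments.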

[7] = system: MCF7; test: Induction of apoptosis in human MCF7 cells assessed as late apoptotic cells at 1 uM after 12 hrs by annexin-V FITC/propidium iodide staining based flow cytometric analysis relative to control; format: functional; procedure, shortened: as §3
[8] = system: HeLa; test: Induction of apoptosis in human HeLa cells assessed as viable cells at 1 uM after 12 hrs by annexin-V FITC/propidium iodide staining based flow cytometric analysis relative to control; format: functional; conditions: read-out: Activity; procedure, shortened: as §3
[9] = system: MCF7; test: Induction of nitric oxide production in human MCF7 cells measured over 8 hrs by Griess reaction based assay; format: functional, cell-based
Procedure, shortened: (§4)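 Cells seeded at 2×10^6 cells/well for 12 h, then exposed to 1, 5 and 10 μM compound for 8 h at 37 °C. Culture supernatant mixed with Griess reagent (0.002% N-1-naphthyl-ethylenediamine dihydrochloride, 0.5% sulfanilic acid, 14% glacial acetic acid). Nitrite read by absorbance at 550 nm and compared with vehicle group.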

[10] = system: HeLa; test: Induction of apoptosis in human HeLa cells assessed as viable cells at 1 uM after 8 hrs by annexin-V FITC/propidium iodide staining based flow cytometric analysis relative to control; format: functional; conditions: read-out: Activity; procedure, shortened: as §3
[11] = system: HeLa; test: Induction of nitric oxide production in human HeLa cells measured over 8 hrs by Griess reaction based assay; format: functional, cell-based; procedure, shortened: as §4
[12] = system: MCF7; test: Induction of ROS generation in human MCF7 cells at 5 uM after 4 to 8 hrs in presence of NAC by DCFH-DA staining-based fluorescence spectrophotometric analysis; format: functional, cell-based; procedure, shortened: as §1
[13] = system: MCF7; test: Induction of apoptosis in human MCF7 cells assessed as increase in Mcl-1 short level at 1 to 3 uM after 24 hrs by Western blot analysis; format: functional, cell-based; procedure, shortened: as §2
[14] = system: MCF7; test: Effect on mitochondrial membrane potential in human MCF7 cells assessed as shift change at 5 uM measured over 4 hrs by Rhodamine 123 dye-based fluorescence assay; format: functional, cell-based
Procedure, shortened: (§5)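 Mitochondrial potential: HeLa or MCF-7 cells treated with 5 µM (final) for 1, 2, 4 and 8 h. Rhodamine 123 added, cells incubated 30 min at 37 °C, washed with PBS, and analysed by flow cytometry. Fluorescence histogram shift is compared with control.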

[15] = system: HeLa; test: Induction of ROS generation in human HeLa cells at 5 uM after 24 hrs by CM-H2DCFDA staining-based FACS analysis; format: functional, cell-based
Procedure, shortened: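 CM-H2DCFDA ROS: HeLa or MCF-7 cells at 2×10^6/well in 6-well plates treated with 5 μM (final) for 12 or 24 h at 37 °C. Cells harvested, washed with PBS, stained with CM-H2DCFDA in PBS 30 min at 37 °C, washed with ice-cold PBS. Read by FACScan with 488 nm argon laser.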

[16] = system: HeLa; test: Effect on mitochondrial membrane potential in human HeLa cells assessed as shift change at 5 uM measured over 4 hrs by Rhodamine 123 dye-based fluorescence assay; format: functional, cell-based; procedure, shortened: as §5

Cn1cc(/C=N\NC(=O)c2cn(C)c3ccc(Br)cc23)c2ccccc21
inhibition [1]: Dose-dependent effect | Activity [2]: Active | Activity [3]: 29.9% | Activity [4]: inactive | Activity [5]: 58.9% | Activity [6]: 21.18% | Activity [7]: 35.72% | viability at 1 µM [8]: 47.8% | Activity [9]: Dose-dependent effect | viability at 1 µM [10]: 68.8% | Activity [11]: Dose-dependent effect | Activity [12]: inactive | Activity [13]: Active | Activity [14]: Active | Activity [15]: Active | Activity [16]: Active
